Activity calls are given as the source filed them. The rule behind the calls is not given here.
How the values were obtained:
[1] = test system: Micrococcus luteus; assay: Antibacterial activity against Micrococcus luteus ATCC 4698 measured after 24 hrs by two-fold serial dilution method; format: functional; conditions: NCTC 2665, 24 h
Procedure, shortened: (§1)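 MIC by two-fold serial broth microdilution in 96-well plates, following NCCLS recommendations. Chloromycin, norfloxacin and fluconazole serve as reference drugs. The MIC is read as the lowest concentration that inhibits growth, in µg/mL.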

[2] = species: Bos taurus; assay: Binding affinity to calf thymus DNA assessed as increase in maximum absorption peak at 260 nm by UV-vis spectroscopy
Procedure, shortened: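 Absorption spectra of DNA recorded at pH 7.4 and 298 K with increasing concentrations of added agent. Absorbance at 260 nm of the complex is compared with the summed absorbance of free DNA and free agent.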

[3] = test system: Staphylococcus aureus; assay: Antibacterial activity against methicillin-resistant Staphylococcus aureus N315 measured after 24 hrs by two-fold serial dilution method; format: functional; conditions: N315, 24 h
Procedure, shortened: (§2)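 Two-fold serial dilution in 96-well microtest plates following NCCLS guidance (micro broth dilution). Chloromycin and norfloxacin serve as positive controls. MIC is reported in µg/mL.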

[4] = test system: Escherichia coli; assay: Induction of membrane permeabilization in Escherichia coli DH52 at 12 times MIC by propidium iodide staining-based fluorescence analysis; format: functional
Procedure, shortened: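 Propidium iodide uptake measured by fluorescence in E. coli DH52 exposed to agent at 12 × MIC. The dye enters bacteria with compromised membranes and fluoresces on binding DNA.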

[5] = test system: Pseudomonas aeruginosa; assay: Antibacterial activity against Pseudomonas aeruginosa measured after 24 hrs by two-fold serial dilution method; format: functional; procedure, shortened: as §1
[6] = test system: Staphylococcus aureus; assay: Induction of membrane permeabilization in methicillin-resistant Staphylococcus aureus N315 at 12 times MIC by propidium iodide staining-based fluorescence analysis; format: functional
Procedure, shortened: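 Cells are exposed to the agent at 12 × MIC, then stained with propidium iodide. The dye enters only cells with compromised membranes and fluoresces on binding DNA, so fluorescence serves as the permeabilization read-out.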

[7] = test system: Salmonella typhi; assay: Antibacterial activity against Salmonella typhi measured after 24 hrs by two-fold serial dilution method; format: functional, Salmonella enterica subsp. enterica serovar Typhi; conditions: Salmonella enterica; procedure, shortened: as §2
[8] = species: Bos taurus; assay: Binding affinity to calf thymus DNA assessed as DNA intercalation by neutral red dye based UV-vis spectroscopy
[9] = species: Bos taurus; assay: Binding affinity to calf thymus DNA assessed as hypochromic effect by UV-vis spectroscopy
[10] = test system: Proteus vulgaris; assay: Antibacterial activity against Bacillus proteus ATCC 13315 measured after 24 hrs by two-fold serial dilution method; format: functional; conditions: ATCC 13315, 24 h; procedure, shortened: as §1
[11] = test system: Candida albicans; assay: Antifungal activity against Candida albicans ATCC 76615 measured after 24 hrs by two-fold serial dilution method; format: functional; conditions: ATCC 76615, 24 h; procedure, shortened: as §1
[12] = Antifungal activity against Candida utilis measured after 24 hrs by two-fold serial dilution method; format: functional; conditions: Cyberlindnera jadinii; procedure, shortened: as §1
[13] = test system: Bacillus subtilis; assay: Antibacterial activity against Bacillus subtilis measured after 24 hrs by two-fold serial dilution method; format: functional; procedure, shortened: as §1
[14] = test system: Aspergillus flavus; assay: Antifungal activity against Aspergillus flavus measured after 24 hrs by two-fold serial dilution method; format: functional; procedure, shortened: as §1
[15] = test system: Staphylococcus aureus; assay: Antibacterial activity against Staphylococcus aureus ATCC 25923 measured after 24 hrs by two-fold serial dilution method; format: functional; conditions: ATCC 25923, 24 h; procedure, shortened: as §1
[16] = species: Bos taurus; assay: Binding affinity to calf thymus DNA by UV-vis spectroscopy
[17] = test system: Escherichia coli; assay: Induction of Escherichia coli supercoiled pET-28a DNA cleavage measured at 0.1 mM after 5 hrs by agarose gel electrophoresis method
[18] = test system: Escherichia coli; assay: Antibacterial activity against Escherichia coli JM109 measured after 24 hrs by two-fold serial dilution method; format: functional; conditions: JM109, 24 h; procedure, shortened: as §1
[19] = Antifungal activity against Saccharomyces cerevisiae measured after 24 hrs by two-fold serial dilution method; format: functional; procedure, shortened: as §1

Row | SMILES | MIC [1] | Activity [2] | MIC [3] | Activity [4] | MIC [5] | Activity [6] | MIC [7] | Activity [8] | Activity [9] | MIC [10] | MIC80 [11] | MIC80 [12] | MIC [13] | MIC80 [14] | MIC [15] | K [16] | Activity [17] | MIC [18] | MIC80 [19]
1 | CCCCCCCn1c(COc2c(OC)ccc3cc4[n+](cc23)CCc2cc3c(cc2-4)OCO3)nc2ccccc21.[Cl-] | 64 µg/mL | Dose-dependent effect | 8 µg/mL | Active | 16 µg/mL | Active | 2 µg/mL | Active | Active | 512 µg/mL | 4 µg/mL | 8 µg/mL | 32 µg/mL | 32 µg/mL | 4 µg/mL | 4.12 ×10⁴ L/mol | Dose-dependent effect | 4 µg/mL | 512 µg/mL
2 | CCCCCCCCCCCCn1c(COc2c(OC)ccc3cc4[n+](cc23)CCc2cc3c(cc2-4)OCO3)nc2ccccc21.[Cl-] | 128 µg/mL |  | 128 µg/mL |  | 512 µg/mL |  | 8 µg/mL |  |  | 512 µg/mL | 16 µg/mL | 16 µg/mL | 512 µg/mL | 128 µg/mL | 8 µg/mL |  |  | 16 µg/mL | 512 µg/mL
3 | CCCCCCCCn1c(COc2c(OC)ccc3cc4[n+](cc23)CCc2cc3c(cc2-4)OCO3)nc2ccccc21.[Cl-] | 64 µg/mL |  | 64 µg/mL |  | 8 µg/mL |  | 32 µg/mL |  |  | 512 µg/mL | 16 µg/mL | 32 µg/mL | 8 µg/mL | 256 µg/mL | 8 µg/mL |  |  | 512 µg/mL | 512 µg/mL
